# Screening data as filed in PubChem BioAssay.
# The list is not random: actives were taken first. Their share in the collection is about 3.5%.
# ABCG2 inh: inhibitors of human ABCG2 transporter, ABCB1 counter-screen; Q9UNQ0; AID 1325; 190,000 tested, 0.1% active; IgMXP3 cells, JC-1 efflux, flow cytometry; inhibition, % at 6.6 µM;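 active = inhibition above 80%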
#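 Measure – % inhibition of efflux relative to nicardipine and DMSO · Test system – ABCG2 IgMXP3 and barcoded ABCB1 CCRF-Adr cell mix · Control set – nicardipine as high control, DMSO as low control · Compound – one concentration, 6.6 µM final · Signal – flow cytometry of retained JC-1 fluorescence · Timing – 10 min exposure at 25 °C with rotation, no wash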
# ABCB1 block: inhibitors of human ABCB1 transporter, ABCG2 counter-screen; P08183; CCRF-Adr cells, JC-1 efflux, flow cytometry; inhibition, % at 6.6 µM; 190,000 tested, 0.067% active; in the data active = inhibition above about 40%;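 note: higher value means more JC-1 retained so stronger ABCB1 efflux block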
# MEKK2wt PB1 HTS: raises or lowers MEK5 binding to wildtype human MEKK2 PB1 domain; AID 1531; binding response (% of control), % at 10 µM; Q9Y2U5; 290,000 tested, 1.1% active; bead flow cytometry, Alexa488-MEK5 binding to MEKK2 WT; actives lie on both sides; in the data active = binding response below about 67% or above about 130%
# MEKK3 PB1 HTS: MEKK3-MEK5 PB1 interaction, increase or decrease; Q99759; bead-based flow cytometry, Alexa488-MEK5 binding to MEKK3; actives lie on both sides; 0 = blocked by unlabeled MEK5, 100 = vehicle; binding response (% of control), % at 10 µM; 290,000 tested, 1.4% active;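 active = binding response more than 3 SD above or below the average of its plate-row segment, actives on both sides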;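 note: Alexa488 bead fluorescence after subtracting the streptavidin-only scavenger bead signal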
# Target sequence (Q99759 whole entry, looked up): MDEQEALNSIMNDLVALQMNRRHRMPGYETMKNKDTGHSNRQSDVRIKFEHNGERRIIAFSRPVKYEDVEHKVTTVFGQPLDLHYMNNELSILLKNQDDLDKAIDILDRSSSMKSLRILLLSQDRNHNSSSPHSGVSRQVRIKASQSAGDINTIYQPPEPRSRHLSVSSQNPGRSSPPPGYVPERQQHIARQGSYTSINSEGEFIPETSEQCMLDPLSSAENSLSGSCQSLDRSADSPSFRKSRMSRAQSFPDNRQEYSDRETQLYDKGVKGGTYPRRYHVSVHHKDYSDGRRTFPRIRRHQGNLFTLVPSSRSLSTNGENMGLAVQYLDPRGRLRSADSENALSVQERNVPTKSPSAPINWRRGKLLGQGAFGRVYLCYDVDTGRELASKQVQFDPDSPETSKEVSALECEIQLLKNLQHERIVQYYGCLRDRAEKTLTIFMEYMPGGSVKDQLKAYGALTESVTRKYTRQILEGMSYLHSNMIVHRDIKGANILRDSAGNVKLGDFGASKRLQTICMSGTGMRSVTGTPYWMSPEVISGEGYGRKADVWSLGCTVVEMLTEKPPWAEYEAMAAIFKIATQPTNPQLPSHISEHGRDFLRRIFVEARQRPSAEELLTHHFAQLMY
# WT yeast gro inh: growth inhibition of WT yeast, mitochondrial fusion screen. mitochondrial fusion phenotypic screen, WT strain. inhibition, % at 10 µM. 190,000 tested, 2.1% active; in the data active = inhibition above about 58%; tested in S. cerevisiae
# MEKK2 mut-MEK5: signal of MEK5 binding to mutant human MEKK2 PB1 domain | bead flow cytometry, Alexa488-MEK5 binding to MEKK2 mutant | percent response, % at 10 µM | 290,000 tested, 0.35% active | AID 1530; in the data active = percent response above about 24%, passing the limit was not always enough
# Numbers stand for hits; i = inactive; nt = no result given; [ ] = remark or other dose.
SMILES,ABCG2 inh,ABCB1 block,MEKK2wt PB1 HTS,MEKK3 PB1 HTS,WT yeast gro inh,MEKK2 mut-MEK5
Cc1ccc(S(=O)(=O)N(CCCO)Cc2cc3c(C)ccc(C)c3[nH]c2=O)cc1,i,i,-2.0,i,i,i
CN(C)C(=O)N1CCN(C(=O)N(C)C)CC1,i,i,i,i,i,i
COCCn1c(/C=C/c2ccccc2)nc2ccccc21,i,i,i,i,i,i
CCOC(=O)c1c(-c2ccc(C)o2)csc1NC(=O)CN1CCCCC1,i,i,i,i,83,i
CC(Oc1ccc2oc3ccccc3c2c1)C(=O)NC12CC3CC(CC(C3)C1)C2 (configuration not stated),i,i,i,i,67,i
CCc1ccc(N2C(=O)Nc3ccccc3C2(O)C(=O)N2CCN(c3ccccn3)CC2)cc1 (configuration not stated),i,i,i,i,i,i
S=C1NCCc2ccc(Cl)cc2C1c1ccccc1Cl (configuration not stated),i,i,i,i,68,i
Cc1ccc(C(=O)c2cc([N+](=O)[O-])ccc2N2CCCCC2)cc1C,i,i,i,i,i,i
Cc1c(/C=N/NC(=O)c2cccnc2)c2ccccc2n1Cc1ccccc1,i,i,62.0[inhibitor],i,i,110.0
COC(=O)[C@]12C(=O)C(C)=C(O)[C@@]1(C)C(C)=CC1[C@@]34CC[C@@H](OC(C)=O)C(C)(C)C3C(C[C@]12C)OC4=O (some centres not stated),nt,nt,i,i,nt,i
CC(=Nc1ccc(C)cc1C)c1sc2ccccc2c1O,i,i,i,i,79,i
C[C@@H](C(=O)N1CCN(C(=O)OC(C)(C)C)CC1)n1cc(-c2cn([C@@H](C)C(=O)N3CCN(C(=O)OC(C)(C)C)CC3)nn2)nn1,nt,nt,4.0,i,nt,i
CCCN(CCC)C(=S)NC(=O)c1ccc(-c2ccccc2)cc1,i,i,i,i,68,i
CCOC(=O)c1sc(NC(=O)c2cc3n(n2)C(C(F)(F)F)CC(c2cccs2)N3)c(C(=O)OCC)c1C (configuration not stated),i,i,i,i,i,i
C=C(C)C1Cc2c(C)nn(-c3ccccn3)c2C1 (configuration not stated),i,i,i,i,66.2,i
c1ccc2c(c1)oc1c(N3CCN(Cc4ccc5c(c4)OCO5)CC3)ncnc12,i,i,i,i,75.6,i
COc1ccc(CNC(=O)C2CCN(S(=O)(=O)N3CCCCC3)CC2)c(OC)c1,nt,nt,i,i,nt,i
CC(=O)Nc1ncc(Cc2cc(Cl)ccc2Cl)s1,i,i,i,i,76.5,i
CC(C)C(NC(=O)C12CC3CC(CC(C3)C1)C2)C(=O)N/N=C/C1=C(N2CCOCC2)C(=C\c2ccc([N+](=O)[O-])cc2)/CC1 (configuration not stated),i,i,-2.0,i,i,i
CC1(C)Cc2ccccc2-c2nnc(SCC(=O)N3CCN(c4ccccc4)CC3)n21,i,i,i,i,61,i
CCOc1ccccc1NC(=O)CN(c1ccc(Cl)cc1)S(C)(=O)=O,nt,nt,i,i,nt,i
O=S(=O)(N1CCCCC1)N1CCN(c2cc(Cl)ccc2Cl)CC1,i,i,i,i,74,i
Cc1cc(S(=O)(=O)N(Cc2ccc3c(c2)OCO3)CC2CCCO2)ccc1-n1cnnn1 (configuration not stated),i,i,i,i,i,i
O=C(COc1cccc2ccccc12)Nc1nc2ccccc2[nH]1,i,i,i,i,67,i
COc1ccccc1NC(=S)NCCSc1ccc(Cl)cc1,i,i,i,i,78.0,i
SMILES,ABCG2 inh,ABCB1 block,MEKK2wt PB1 HTS,MEKK3 PB1 HTS,WT yeast gro inh,MEKK2 mut-MEK5
COc1ccc(Cl)cc1S(=O)(=O)N(C)CC(=O)N1CCOCC1,nt,nt,i,i,nt,i
CC(C)n1c(NCc2ccccc2O)nc2ccccc21,nt,nt,i,i,nt,i
CN(C)S(=O)(=O)c1ccc(NC(=O)N2CCN(c3cccc(C(F)(F)F)c3)CC2)cc1,i,i,i,i,i,i
C=CCn1c(SCC(=O)NCCc2ccccc2)nnc1C(C)NC(=O)c1cccs1 (configuration not stated),i,i,i,i,i,i
C(=N\N1CCN(C2c3ccccc3-c3ccccc32)CC1)/c1ccccn1,i,i,i,i,67,i
COc1cc2c(C(=O)N3CCN(C)CC3)c(C)n(-c3ccccc3)c2cc1Br,i,i,i,i,i,i
c1csc(C(c2nnnn2C2CCCC2)N2CCOCC2)c1 (configuration not stated),i,i,i,i,i,i
CNC(=O)c1nn(-c2ccccc2)ccc1=O,i,i,i,i,i,i
O=C1CC(SC(=Nc2ccccc2)Nc2ccccc2)C(=O)N1c1ccc(Cl)c(Cl)c1 (configuration not stated),i,i,i,i,62,i
Cc1ccccc1COC(=O)c1nn(-c2ccccc2)nc1N,i,i,i,i,61.6,i
O=C(Nc1ccc(NC(=O)c2ccccc2Cl)cc1)c1cccnc1,nt,nt,53[inhibitor],39[inhibitor],nt,i
CC(C)c1ccc(S(=O)(=O)Nc2ccc(SC(F)F)cc2)cc1,i,i,i,i,85.0,i
CCC(C)(C)c1ccc(OCCCC[n+]2cccc(C)c2C)c(C(C)(C)CC)c1,nt,nt,170,i,nt,i
CC(=Nc1ccc(C)cc1)c1sc2ccccc2c1O,i,i,i,i,i,i
COc1cc(C(C)=O)ccc1OCC(O)CN(CCO)Cc1ccccc1 (configuration not stated),i,i,i,i,i,i
CN1CCN(S(=O)(=O)c2ccc(N3CCN(S(=O)(=O)/C=C/c4ccccc4)CC3)nc2)CC1,i,i,i,i,i,i
Cc1ccc(CNC(=O)CNC(=S)N(Cc2ccccc2)Cc2ccccc2F)cc1,i,i,i,i,74,i
Cc1ccc2nc(=O)c(NNc3ccccc3)cnc2c1,i,i,i,i,i,i
CN1CCN(C(c2ccc(Cl)cc2)c2cc(Cl)c3cccnc3c2O)CC1 (configuration not stated),nt,nt,137,i,nt,28
C=C(C)CNC(=S)N/N=C1\CCCCc2ccccc21,i,i,i,i,65,i
CCc1ccc(CCC(=O)Nc2ncc(Cc3ccccc3Cl)s2)o1,i,i,i,163.0,i,i
Cc1ccc(S(=O)(=O)Nc2cccc3ncccc23)s1,i,i,-1.0[inhibitor],1.0[inhibitor],71.0,i
Cc1ccc(/C=N/n2cnc3sc(-c4ccccc4)cc3c2=O)o1,i,i,i,i,86,i
CC(=O)OCC(=O)Nc1ccccc1C,i,i,i,i,i,i
O=C(c1cc(Br)c(Br)s1)N1CCN(C/C=C/c2ccccc2)CC1,i,i,i,i,64,i
COC(=O)C1=C(C)N(CC2CC2)C(=NCc2cc(OC)c(OC)c(OC)c2)N[C@H]1c1ccccc1,nt,nt,i,i,nt,i
COc1ccc(CN2CCNC(=O)C2CC(=O)N2CCCN(C(C)=O)CC2)c(OC)c1 (configuration not stated),nt,nt,i,i,nt,i
c1ccc2c(Nc3ccc4c(c3)OCCO4)c3c(nc2c1)CCCC3,i,i,i,i,i,i
Cc1ccc(Nc2c(-c3ccccc3O)nc3cnccn23)cc1,i,i,i,i,i,i
